Test results: ChEMBL document CHEMBL3351948, “Synthesis of gallinamide A analogues as potent falcipain inhibitors and antimalarials” (J Med Chem, 2014)
Active and inactive are the calls of the source. The calls are words filed in the database; no cut-off is given here.

How the values were obtained:
Plasmodium falciparum [1] = experiment: Antiplasmodial activity against chloroquine-sensitive Plasmodium falciparum 3D7 infected in human erythrocytes by [3H]-hypoxanthine incorporation assay; assay type: functional, organism-based
Method in brief: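 IC50 against the chloroquine-sensitive 3D7 strain was measured by [3H]-hypoxanthine incorporation in cultured parasites. Values are means with standard error of the mean from three experiments.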

[2] = Inhibition of Plasmodium falciparum FP3 using Z-Phe-Arg-AMC as substrate incubated for 30 mins prior to substrate addition measured after 30 mins by fluorescence assay
Method in brief: (§1)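 The assay read enzyme activity with a fluorescence-based kinetic method and reported IC50 in nM. Values are means with standard error of the mean from three experiments.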

Falcipain 2 [3] = biological target: T1, Falcipain 2 (Plasmodium falciparum, UniProt Q9N6S8); experiment: Inhibition of Plasmodium falciparum FP2 using Z-Phe-Arg-AMC as substrate incubated for 30 mins prior to substrate addition measured after 30 mins by fluorescence assay; method in brief: as §1
T1 sequence (Q9N6S8 whole entry): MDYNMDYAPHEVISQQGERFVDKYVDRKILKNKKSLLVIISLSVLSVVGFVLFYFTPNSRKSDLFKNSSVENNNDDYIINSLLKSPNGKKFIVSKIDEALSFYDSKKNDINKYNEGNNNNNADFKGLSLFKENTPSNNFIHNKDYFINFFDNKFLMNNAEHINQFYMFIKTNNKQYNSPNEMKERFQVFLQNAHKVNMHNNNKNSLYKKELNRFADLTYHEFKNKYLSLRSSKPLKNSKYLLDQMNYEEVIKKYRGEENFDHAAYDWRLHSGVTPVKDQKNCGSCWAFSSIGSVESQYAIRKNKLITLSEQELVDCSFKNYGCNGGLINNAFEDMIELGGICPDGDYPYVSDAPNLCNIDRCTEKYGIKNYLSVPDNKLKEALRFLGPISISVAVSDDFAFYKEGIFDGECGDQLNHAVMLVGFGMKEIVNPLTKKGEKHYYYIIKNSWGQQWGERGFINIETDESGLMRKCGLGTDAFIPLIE

Plasmodium falciparum [4] = experiment: Antiplasmodial activity against Plasmodium falciparum 3D7 trophozoite stage assessed as swollen food vacuole after 3 days by Giemsa staining-based assay; assay type: functional, organism-based
Plasmodium falciparum [5] = experiment: Inhibition of Plasmodium falciparum AP-M1
[6] = Cytotoxicity against […] cells assessed as cell viability by AlamarBlue assay; assay type: cell-based; conditions: Homo sapiens
Plasmodium falciparum [7] = experiment: Inhibition of Plasmodium falciparum AP-M17
Plasmodium falciparum [8] = experiment: Antiplasmodial activity against multidrug-resistant Plasmodium falciparum Dd2 infected in human erythrocytes by [3H]-hypoxanthine incorporation assay; assay type: functional, organism-based
Method in brief: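 Chloroquine-resistant P. falciparum Dd2 strain; IC50 reported with standard error of the mean from three experiments.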

Plasmodium falciparum [9] = experiment: Inhibition of Plasmodium falciparum AP-M18
[10] = biological target: Procathepsin L (Homo sapiens) (UniProt P07711); experiment: Inhibition of human cathepsin L expressed in Pichia pastoris using N-Cbz-Phe-Arg-7-amino-4-methylcoumarin as substrate incubated for 90 mins prior to substrate addition measured after 30 mins by fluorescence assay
Sequence of Procathepsin L (Homo sapiens) (P07711 114-333 limits assumed): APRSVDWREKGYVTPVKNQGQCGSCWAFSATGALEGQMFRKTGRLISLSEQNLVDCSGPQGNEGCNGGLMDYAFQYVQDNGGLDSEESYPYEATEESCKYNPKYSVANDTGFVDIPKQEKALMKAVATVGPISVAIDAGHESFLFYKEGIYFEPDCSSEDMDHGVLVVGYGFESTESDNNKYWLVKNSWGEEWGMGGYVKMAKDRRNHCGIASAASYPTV

Plasmodium falciparum [11] = experiment: Antiplasmodial activity against Plasmodium falciparum 3D7 trophozoite stage assessed as swollen food vacuole at <5 nM after 3 days by Giemsa staining-based assay; assay type: functional, organism-based
[12] = Inhibition of FP3 in Plasmodium falciparum trophozoite stage after 1 hr by SDS-PAGE analysis
[13] = Inhibition of FP1 in Plasmodium falciparum trophozoite stage after 1 hr by SDS-PAGE analysis
Falcipain 2 [14] = biological target: T1, Falcipain 2; experiment: Inhibition of FP2 in Plasmodium falciparum trophozoite stage after 1 hr by SDS-PAGE analysis
Plasmodium falciparum [15] = experiment: Antiplasmodial activity against Plasmodium falciparum 3D7; assay type: functional, organism-based
Method in brief: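 Chloroquine-sensitive P. falciparum 3D7 cultures; growth inhibition read out as [3H]-hypoxanthine incorporation; IC50 reported with standard error of the mean from three experiments.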

Falcipain 2 [16] = biological target: T1, Falcipain 2; experiment: Inhibition of FP2' in Plasmodium falciparum trophozoite stage after 1 hr by SDS-PAGE analysis

| SMILES | IC50 (Plasmodium falciparum [1]) [nM] | IC50 [2] [nM] | IC50 (Falcipain 2 [3]) [nM] | Activity (Plasmodium falciparum [4]) | INH (Plasmodium falciparum [5]) [µM] | IC50 [6] [nM] | INH (Plasmodium falciparum [7]) [µM] | IC50 (Plasmodium falciparum [8]) [nM] | INH (Plasmodium falciparum [9]) [µM] | inhibition [10] | Activity (Plasmodium falciparum [11]) | IC50 [12] [nM] | IC50 [13] [nM] | IC50 (Falcipain 2 [14]) [nM] | IC50 (Plasmodium falciparum [15]) [nM] | IC50 (Falcipain 2 [16]) [nM] |
| --- | --- | --- | --- | --- | --- | --- | --- | --- | --- | --- | --- | --- | --- | --- | --- | --- |
| CC[C@H](C)[C@@H](C(=O)N[C@@H](CC(C)C)C(=O)N[C@@H](CC(C)C)C(=O)N[C@H](C(=O)N[C@@H](C)/C=C/C(=O)N[C@@H](C)C(=O)N1C[C@@H](O)C[C@H]1C(=O)OC)C(C)C)N(C)C | > 50000 | > 50000 | > 50000 | Active |  |  |  |  |  |  |  |  |  |  |  |  |
| CC(C)C[C@H](NC(=O)[C@H](CC(C)C)NC(=O)[C@@H](C(C)C)N(C)C)C(=O)N[C@@H](C)/C=C/C(=O)N[C@@H](C)C(=O)NCc1ccccc1 | 5400 | > 25000 | 3400 | Active | > 10 | > 50000 | > 10 | 170 | > 10 | Active |  |  |  |  |  |  |
| COC1=CC(=O)N(C(=O)CC[C@H](C)NC(=O)[C@H](CC(C)C)NC(=O)[C@H](CC(C)C)NC(=O)[C@H](C(C)C)N(C)C)[C@H]1C | 4380 | > 50000 | 3710 | inactive |  |  |  |  |  |  |  |  |  |  |  |  |
| CC(C)C[C@H](NC(=O)[C@H](CC(C)C)NC(=O)[C@H](C(C)C)N(C)C)C(=O)N[C@@H](C)/C=C/C(=O)N1C(=O)C=C(OCc2ccccc2)[C@@H]1C(C)C | 62 | 182 | 6.86 |  |  |  |  |  |  |  | Active |  |  |  |  |  |
| COC1=CC(=O)N(C(=O)/C=C/[C@H](C)NC(=O)[C@H](CC(C)C)NC(=O)[C@H](CC(C)C)NC(=O)[C@H](C(C)C)N(C)C)[C@H]1C | 89.3 | 292 | 6.78 | Active | > 10 | 14200 | > 10 | 302 | > 10 | Active |  |  |  |  |  |  |
| CC[C@H](C)[C@@H](C(=O)O[C@@H](CC(C)C)C(=O)N[C@@H](CC(C)C)C(=O)N[C@@H](C)/C=C/C(=O)N1C(=O)C=C(OC)[C@@H]1C)N(C)C [GALLINAMIDE A] |  |  |  |  |  |  |  |  |  |  |  | 22 | 140 | 8.5 | 50 | 8.5 |
| COC1=CC(=O)N(C(=O)/C=C/[C@H](C)NC(=O)[C@H](CC(C)C)NC(=O)[C@H](CC(C)C)NC(=O)[C@H](C(C)C)N(C)C)[C@H]1Cc1ccc(O)cc1 | 20 | 81.4 | 5.25 |  | > 10 | 18900 | > 10 | 67 | > 10 | Active | Active |  |  |  |  |  |
| COC1=CC(=O)N(C(=O)/C=C/[C@H](C)NC(=O)[C@H](CC(C)C)NC(=O)[C@H](CC(C)C)NC(=O)[C@H](C(C)C)N(C)C)[C@H]1Cc1c[nH]c2ccccc12 | 9.7 | 66.7 | 12 |  | > 10 | 8500 | > 10 | 29 | > 10 | Active | Active |  |  |  |  |  |
| CC(C)C[C@H](NC(=O)[C@H](CC(C)C)NC(=O)[C@H](C(C)C)N(C)C)C(=O)N[C@@H](C)/C=C/C(=O)N1CC(OCc2ccccc2)=CC1=O | 96 | 196 | 9.59 |  |  |  |  |  |  |  | Active |  |  |  |  |  |
